Data: ChEMBL document CHEMBL2150854, “Macrocyclic Hedgehog Pathway Inhibitors: Optimization of Cellular Activity and Mode of Action Studies” (ACS Med Chem Lett, 2012)
Activity calls are given as the source filed them. No cut-off for these calls is given here.

Legend:
[1] = biological target: Protein smoothened (Mus musculus) (UniProt P56726); experiment: Inhibition of Smo in mouse C3H10T1/2 cells assessed as inhibition of human Shh-induced cell differentiation after 48 hrs by alkaline phosphatase reporter assay relative to cyclopamine; format: cell-based; conditions: C3H 10T1/2
Procedure, shortened: (§1)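 Murine mesenchymal C3H10T1/2 cells were induced to differentiate with Shh protein. Differentiation was read as alkaline phosphatase expression, quantified with fluorescent substrates. Uninduced cells served as baseline. IC50 was taken from dose–response curves.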

[2] = biological target: Protein smoothened (Mus musculus) (UniProt P56726); conditions: C3H 10T1/2, at 103 to 25000 nM
[3] = biological target: Protein smoothened (Mus musculus) (UniProt P56726); experiment: Inhibition of Smo in mouse C3H10T1/2 cells assessed as inhibition of human Shh-induced Gli1 transcriptional activity after 48 hrs by RT-PCR analysis in presence of SAG; format: cell-based; conditions: C3H 10T1/2
[4] = biological target: Protein smoothened (Mus musculus) (UniProt P56726); experiment: Inhibition of Smo in mouse C3H10T1/2 cells assessed as inhibition of human Shh-induced Gli1 transcriptional activity after 48 hrs by RT-PCR analysis relative to cyclopamine; format: cell-based; conditions: C3H 10T1/2
[5] = biological target: Protein smoothened (Mus musculus) (UniProt P56726); experiment: Ratio of IC50 for Smo in mouse C3H10T1/2 cells assessed as inhibition of human Shh-induced Gli1 transcriptional activity in presence of SAG to IC50 for Smo in mouse C3H10T1/2 cells assessed as inhibition of human Shh-induced Gli1 transcriptional activity; format: cell-based; conditions: C3H 10T1/2
[6] = biological target: Protein smoothened (Mus musculus) (UniProt P56726); experiment: Competitive inhibition of Smo in mouse C3H10T1/2 cells assessed as inhibition of purmorphamine-induced Gli1 transcriptional activity at 103 to 25000 nM by qPCR analysis; format: cell-based; conditions: C3H 10T1/2
[7] = biological target: Protein smoothened (Mus musculus) (UniProt P56726); experiment: Inhibition of Smo in mouse Ptch-deficient MEF cells assessed as inhibition of Shh-induced Gli-responsive betagalactosidase activity after 30 hrs by BetaGLo assay in presence of SAG; format: cell-based
Procedure, shortened: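 Ptch-/- MEF β-gal reporter cells were given an inhibitor dose range together with 20 nM SAG. β-Gal activity was read, with untreated cells and 100 nM KAAD-cyclopamine-treated cells as reference levels.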

[8] = biological target: T1, Protein smoothened (Mus musculus, UniProt P56726); experiment: Inhibition of Smo in mouse Ptch-deficient MEF cells assessed as inhibition of Shh-induced Gli1 transcriptional activity; format: cell-based
[9] = biological target: Protein smoothened (Mus musculus) (UniProt P56726); experiment: Inhibition of Smo in mouse Ptch-deficient MEF cells assessed as inhibition of Shh-induced Gli1 transcriptional activity in presence of SAG; format: cell-based
[10] = biological target: T1, Protein smoothened; experiment: Inhibition of Smo in mouse Ptch-deficient MEF cells assessed as inhibition of Shh-induced Gli-responsive betagalactosidase activity after 30 hrs by BetaGLo assay; format: cell-based
[11] = biological target: T1, Protein smoothened; experiment: Inhibition of Smo in mouse C3H10T1/2 cells assessed as inhibition of human Shh-induced Gli1 transcriptional activity after 48 hrs by RT-PCR analysis; format: cell-based, C3H 10T1/2
Procedure, shortened: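 Murine mesenchymal C3H10T1/2 cells were activated with Shh protein and exposed to inhibitor. Gli1 mRNA was quantified by real-time qPCR, normalised to Actb as internal control, and IC50 was taken from dose–response curves.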

[12] = tested on: C3H 10T1/2; experiment: Effect on purmorphamine-induced Gli1 transcription in mouse C3H10T1/2 cells at 103 to 25000 nM by qPCR analysis; format: functional, cell-based
[13] = biological target: Sonic hedgehog protein (Homo sapiens) (UniProt Q15465); experiment: Inhibition of human Shh-induced mouse C3H10T1/2 cell differentiation after 48 hrs by alkaline phosphatase reporter assay relative to cyclopamine; conditions: C3H 10T1/2; procedure, shortened: as §1
[14] = tested on: C3H 10T1/2; experiment: Effect on SAG-induced Gli1 transcription in mouse C3H10T1/2 cells at 103 to 25000 nM by qPCR analysis; format: functional, cell-based
Procedure, shortened: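 Double-titration (Schild-type) design in murine mesenchymal C3H10T1/2 cells. Gli1 expression is induced by a series of SAG concentrations, each combined with several inhibitor concentrations. Gli1 mRNA is quantified by real-time qPCR with Actb as internal control. SAG dose–response curves are compared across inhibitor levels for shifts and for the maximal induction.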

[15] = biological target: Protein smoothened (Mus musculus) (UniProt P56726); experiment: Competitive inhibition of Smo in mouse C3H10T1/2 cells assessed as inhibition of purmorphamine-induced Gli1 transcriptional activity at 309 to 25000 nM by qPCR analysis; format: cell-based; conditions: C3H 10T1/2
[16] = tested on: C3H 10T1/2; experiment: Effect on purmorphamine-induced Gli1 transcription in mouse C3H10T1/2 cells at 55.5 to 4500 nM by qPCR analysis; format: functional, cell-based
[17] = biological target: Protein smoothened (Mus musculus) (UniProt P56726); conditions: C3H 10T1/2, 55.5 to 4500 nM

Chain of Protein smoothened (Mus musculus) (P56726 whole entry): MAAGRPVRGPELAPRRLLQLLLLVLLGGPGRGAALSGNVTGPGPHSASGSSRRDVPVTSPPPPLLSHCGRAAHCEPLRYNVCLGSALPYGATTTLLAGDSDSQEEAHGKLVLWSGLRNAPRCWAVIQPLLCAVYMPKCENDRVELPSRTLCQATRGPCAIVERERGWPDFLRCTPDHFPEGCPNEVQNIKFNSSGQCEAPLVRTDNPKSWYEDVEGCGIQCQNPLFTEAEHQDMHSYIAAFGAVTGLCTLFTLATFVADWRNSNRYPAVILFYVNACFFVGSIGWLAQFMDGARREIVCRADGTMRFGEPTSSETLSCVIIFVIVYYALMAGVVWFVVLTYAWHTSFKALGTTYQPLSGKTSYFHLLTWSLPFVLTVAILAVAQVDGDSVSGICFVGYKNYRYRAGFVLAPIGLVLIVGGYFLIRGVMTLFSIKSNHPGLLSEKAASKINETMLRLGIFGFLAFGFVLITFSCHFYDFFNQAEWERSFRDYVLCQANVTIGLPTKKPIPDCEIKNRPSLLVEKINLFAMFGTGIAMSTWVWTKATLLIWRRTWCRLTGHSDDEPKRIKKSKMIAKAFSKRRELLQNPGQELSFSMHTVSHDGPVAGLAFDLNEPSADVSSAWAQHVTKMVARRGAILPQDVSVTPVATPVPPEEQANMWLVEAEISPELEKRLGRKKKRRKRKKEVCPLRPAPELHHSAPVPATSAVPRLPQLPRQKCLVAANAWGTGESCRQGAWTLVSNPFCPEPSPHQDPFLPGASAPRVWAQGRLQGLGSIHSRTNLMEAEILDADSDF
T1 sequence (P56726 whole entry): as above
Chain of Sonic hedgehog protein (Homo sapiens) (Q15465 24-197 limits assumed): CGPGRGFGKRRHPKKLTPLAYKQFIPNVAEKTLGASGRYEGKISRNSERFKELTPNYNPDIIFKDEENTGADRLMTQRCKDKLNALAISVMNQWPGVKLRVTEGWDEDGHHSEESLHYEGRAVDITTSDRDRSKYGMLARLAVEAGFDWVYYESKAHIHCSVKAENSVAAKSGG

Q: CCCC[C@@H]1COC(=O)[C@H](CC(=O)NCc2ccc(Cl)cc2)C/C=C/CCC(=O)N1 was tested. Which Imax [1] did it give?
A: Its Imax is 53%.

Q: For O=C(C[C@@H]1C/C=C/CCC(=O)OC[C@@H]2CCCN2C1=O)NCc1ccc(Cl)cc1, which Imax [1] is on record?
A: Its Imax is 77%.

Q: With C[C@H]1[C@@H](c2ccccc2)OC(=O)CC/C=C/C[C@@H](CC(=O)NCc2ccc(Cl)cc2)C(=O)N1C as the compound, how does the Imax [1] read?
A: The Imax was 78%.

Q: How did the Imax [1] turn out when CN1C[C@@H](c2ccccc2)OC(=O)CC/C=C/C[C@@H](Cc2ccc(Cl)cc2)C1=O was run?
A: The Imax was 104%.

Q: Which Imax [1] does the source give for O=C(C[C@@H]1C/C=C/C[C@H](Cc2ccccc2)C(=O)N[C@H](c2ccccc2)COC1=O)NCc1ccc(Cl)cc1 here?
A: Its Imax is 106%.

Q: Which results are given for O=C(C[C@@H]1C/C=C/CCC(=O)N[C@H](c2ccc(Cl)cc2)COC1=O)NCc1ccc(Cl)cc1?
A: Imax [1]: 105%; inhibition [2]: Active; inhibition [3]: inactive; Imax [4]: 100%; Ratio IC50 [5]: 32; inhibition [6]: Active; inhibition [7]: inactive; IC50 [8]: 3.5 µM; inhibition [9]: inactive; IC50 [10]: 2 µM; IC50 [11]: 0.4 µM

Q: C[C@@H]1NC(=O)[C@H](CC(=O)NCc2ccc(Cl)cc2)C/C=C/CCC(=O)O[C@@H]1c1ccccc1 was tested. Which Imax [1] did it give?
A: The Imax was 77%.

Q: With O=C(C[C@@H]1C/C=C/CCC(=O)N[C@@H](c2ccccc2)COC1=O)NCc1ccc(Cl)cc1 as the compound, how does the Imax [1] read?
A: The Imax was 95%.

Q: Which results are given for O=C(C[C@@H]1C/C=C/CCC(=O)O[C@H](c2ccccc2)CNC1=O)NCc1ccc(Cl)cc1?
A: Activity [12]: inactive; Imax [13]: 47%; Activity [14]: inactive

Q: How did the Imax [1] turn out when C[C@H]1NC(=O)[C@H](CC(=O)NCc2ccc(Cl)cc2)C/C=C/CCC(=O)O[C@@H]1c1ccccc1 was run?
A: Its Imax is 69%.

Q: What does the source list for O=C(C[C@@H]1C/C=C/CCC(=O)N[C@H](Cc2ccccc2)COC1=O)NCc1ccc(Cl)cc1?
A: Imax [1]: 90%; inhibition [2]: Active; inhibition [3]: inactive; inhibition [15]: Active; Ratio IC50 [5]: 18; inhibition [7]: inactive; IC50 [8]: 8.8 µM; inhibition [9]: inactive; IC50 [10]: 8.1 µM

Q: How did the Imax [1] turn out when O=C(C[C@@H]1C/C=C/CCC(=O)O[C@H](c2ccccc2)CNC1=O)NCc1cccc(Cl)c1 was run?
A: Its Imax is 50%.

Q: With O=C(C[C@@H]1C/C=C/CCC(=O)N[C@H](c2ccc(Cl)cn2)COC1=O)NCc1ccc(Cl)cc1 as the compound, how does the Imax [4] read?
A: Its Imax is 85%.

Q: And the IC50 [11]?
A: Its IC50 is 4.3 µM.

Q: Which Imax [1] does the source give for C[C@H]1C/C=C/C[C@@H](CC(=O)NCc2ccc(Cl)cc2)C(=O)OC[C@@H](c2ccccc2)NC1=O here?
A: The Imax was 78%.

Q: CC(C)N[C@H]1C/C=C/C[C@@H](CC(=O)NCc2ccc(Cl)cc2)C(=O)NC[C@@H](c2ccccc2)OC1=O was tested. Which Imax [1] did it give?
A: Its Imax is 41%.

Q: Which Imax [1] does the source give for O=C(C[C@@H]1C/C=C/CCC(=O)N[C@@H]2c3ccccc3C[C@@H]2OC1=O)NCc1ccc(Cl)cc1 here?
A: Its Imax is 40%.

Q: CC(C)(C)OC(=O)C[C@@H]1C/C=C/CCC(=O)N[C@H](c2ccccc2)COC1=O was tested. Which Imax [1] did it give?
A: The Imax was 60%.

Q: O=C(C[C@@H]1C/C=C/CCC(=O)N[C@H](c2ccccc2)COC1=O)NCc1ccc(Cl)cc1 was tested. Which Imax [1] did it give?
A: The Imax was 86%.

Q: C[C@H]1[C@@H](c2ccccc2)OC(=O)CCCCC[C@@H](CC(=O)NCc2ccc(Cl)cc2)C(=O)N1C was tested. Which Imax [1] did it give?
A: Its Imax is 59%.

Q: With C[C@H]1C/C=C\C[C@@H](CC(=O)NCc2ccc(Cl)cc2)C(=O)OC[C@@H](c2ccccc2)NC1=O as the compound, how does the Imax [1] read?
A: Its Imax is 97%.

Q: For O=C(C[C@@H]1C/C=C/CCC(=O)N[C@H](C2CCCCC2)COC1=O)NCc1ccc(Cl)cc1, which Imax [1] is on record?
A: The Imax was 75%.

Q: CC(C)[C@@H]1COC(=O)[C@H](CC(=O)NCc2ccc(Cl)cc2)C/C=C/CCC(=O)N1 was tested. Which Imax [1] did it give?
A: The Imax was 54%.

Q: How did the Imax [1] turn out when O=C(CN1C/C=C/CCC(=O)N[C@H](c2ccccc2)COC1=O)NCc1ccc(Cl)cc1 was run?
A: The Imax was 47%.

Q: O=C(C[C@@H]1C/C=C/CCC(=O)O[C@H](c2ccccc2)CNC1=O)NCCCC(F)(F)F was tested. Which Imax [1] did it give?
A: The Imax was 28%.

Q: Which Activity [16] does the source give for CC1=C2C[C@H]3[C@@H](CC=C4C[C@@H](O)CC[C@@]43C)[C@@H]2CC[C@]12O[C@@H]1C[C@H](C)CN[C@H]1[C@H]2C here?
A: Its Activity is “inactive”.

Q: And the inhibition [17]?
A: The inhibition was “Active”.

Q: What about the inhibition [3] of the same compound?
A: The inhibition was “inactive”.

Q: What about the inhibition [7] of the same compound?
A: The inhibition was “inactive”.

Q: What about the inhibition [9] of the same compound?
A: Its inhibition is “inactive”.

Q: Which Imax [1] does the source give for O=C(C[C@@H]1C/C=C/CCC(=O)N[C@H](c2ccc(F)cc2)COC1=O)NCc1ccc(Cl)cc1 here?
A: The Imax was 90%.
